Test results published in ChEMBL document CHEMBL1155918, “Oxadiazole-carbonylaminothioureas as SIRT1 and SIRT2 inhibitors” (J Med Chem, 2008).

Assays:
[1] = molecular target: T1, NAD-dependent protein deacetylase sirtuin-1 (Homo sapiens) (UniProt Q96EB6); test: Inhibition of human SIRT1 at 200 uM
T1 sequence (whole entry): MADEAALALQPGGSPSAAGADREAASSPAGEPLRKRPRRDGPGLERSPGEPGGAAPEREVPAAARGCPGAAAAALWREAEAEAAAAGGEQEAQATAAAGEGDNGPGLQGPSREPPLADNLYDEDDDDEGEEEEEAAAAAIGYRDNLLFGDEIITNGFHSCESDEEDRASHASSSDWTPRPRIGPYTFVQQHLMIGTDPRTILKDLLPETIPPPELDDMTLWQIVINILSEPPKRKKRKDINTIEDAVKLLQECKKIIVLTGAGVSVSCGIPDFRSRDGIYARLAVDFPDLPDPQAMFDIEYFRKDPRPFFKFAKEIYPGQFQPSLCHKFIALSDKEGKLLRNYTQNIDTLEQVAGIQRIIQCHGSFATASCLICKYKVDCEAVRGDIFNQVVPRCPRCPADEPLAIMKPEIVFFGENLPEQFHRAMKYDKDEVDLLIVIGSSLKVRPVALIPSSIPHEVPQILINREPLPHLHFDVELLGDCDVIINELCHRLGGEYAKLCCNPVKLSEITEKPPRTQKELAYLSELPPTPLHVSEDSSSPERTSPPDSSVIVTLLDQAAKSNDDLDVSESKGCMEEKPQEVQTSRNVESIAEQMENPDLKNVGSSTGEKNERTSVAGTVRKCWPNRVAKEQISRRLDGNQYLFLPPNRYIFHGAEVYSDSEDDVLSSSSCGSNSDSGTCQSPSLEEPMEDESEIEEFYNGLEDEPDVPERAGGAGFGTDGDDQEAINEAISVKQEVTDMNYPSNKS
Outline: (§1)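 Single-concentration screen at 200 µM compound in the NAD⁺-based assay, with radiolabeled nicotinamide release read by thin layer chromatography. Result is % inhibition ± standard deviation (n = 2-3).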

[2] = molecular target: T2, NAD-dependent protein deacetylase sirtuin-2 (Homo sapiens) (UniProt Q8IXJ6); test: Inhibition of human SIRT2 at 200 uM; outline: as §1
T2 sequence (whole entry): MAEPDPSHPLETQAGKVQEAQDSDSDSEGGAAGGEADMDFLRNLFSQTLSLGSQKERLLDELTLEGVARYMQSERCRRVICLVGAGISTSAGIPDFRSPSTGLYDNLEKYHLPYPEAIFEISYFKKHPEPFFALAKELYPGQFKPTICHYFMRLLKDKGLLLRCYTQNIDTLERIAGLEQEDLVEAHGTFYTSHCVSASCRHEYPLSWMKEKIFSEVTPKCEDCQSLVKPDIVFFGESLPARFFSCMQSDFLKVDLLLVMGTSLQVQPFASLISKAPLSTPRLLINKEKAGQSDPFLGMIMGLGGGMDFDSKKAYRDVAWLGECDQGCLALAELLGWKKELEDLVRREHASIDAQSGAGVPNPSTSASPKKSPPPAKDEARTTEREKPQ

[3] = molecular target: T3, NAD-dependent protein deacetylase sirtuin-1 (Homo sapiens, UniProt Q96EB6); test: Inhibition of human SIRT1 assessed as nicotinamide releasing by microplate filtration assay
T3 sequence (Q96EB6 whole entry): T1 sequence (whole entry)

[4] = molecular target: T4, NAD-dependent protein deacetylase sirtuin-2 (Homo sapiens, UniProt Q8IXJ6); test: Inhibition of human SIRT2 assessed as nicotinamide releasing by microplate filtration assay
T4 sequence (Q8IXJ6 whole entry): T2 sequence (whole entry)

CC(C)(C)c1ccc(-c2noc(C(=O)NNC(=S)Nc3ccccc3)n2)cc1
inhibition [1]: -2%
inhibition [2]: 29%

O=C(NNC(=S)Nc1ccc(F)cc1)c1nc(-c2ccccc2)no1
inhibition [2]: 22%

CC(C)(C)c1ccc(-c2noc(C(=O)NNC(=O)Nc3cccc([N+](=O)[O-])c3)n2)cc1
inhibition [1]: 18%
inhibition [2]: 39%

CC(C)(C)c1ccc(-c2noc(C(=O)NCC(=O)Nc3cccc(C(F)(F)F)c3)n2)cc1
inhibition [1]: 20%
inhibition [2]: 18%

O=C(CCCc1nc(-c2ccccc2)no1)Nc1ccccc1
inhibition [1]: 0%
inhibition [2]: 5%

O=C(CNC(=O)c1nc(-c2ccccc2)no1)Nc1ccccc1
inhibition [1]: 28%
inhibition [2]: 17%

CC(C)(C)c1ccc(-c2noc(CCCC(=O)Nc3cccc(C(F)(F)F)c3)n2)cc1
inhibition [1]: 17%
inhibition [2]: 0%

O=C(NNC(=S)Nc1ccc(C(F)(F)F)cc1)c1nc(-c2ccccc2)no1
inhibition [1]: 29%
inhibition [2]: 8%

O=C(NNC(=S)Nc1ccc(C(F)(F)F)cc1)c1nc(-c2cccnc2)no1
inhibition [1]: 4%
inhibition [2]: -4%

O=C(NNC(=S)Nc1ccc(C(F)(F)F)cc1)c1nc(-c2cccc3ccccc23)no1
inhibition [1]: 54%
inhibition [2]: 71%
IC50 [3]: 318 µM
IC50 [4]: 74 µM

CC(C)(C)c1ccc(-c2noc(C(=O)NNC(=O)Nc3ccccc3)n2)cc1
inhibition [1]: 14%
inhibition [2]: 38%

O=C(NNC(=S)Nc1ccc(F)cc1)c1nc(-c2cccc3ccccc23)no1
inhibition [1]: 10%
inhibition [2]: 35%

CC(C)(C)c1ccc(-c2noc(C(=O)NNC(=S)Nc3ccc(C(F)(F)F)cc3)n2)cc1
inhibition [1]: 70%
inhibition [2]: 89%
IC50 [3]: 325 µM
IC50 [4]: 109 µM

CC(C)(C)OC(=O)Nc1cccc(-c2noc(C(=O)NNC(=S)Nc3ccc(C(F)(F)F)cc3)n2)c1
inhibition [1]: 69%
inhibition [2]: 71%
IC50 [3]: 168 µM
IC50 [4]: 129 µM

O=C(NNC(=O)c1nc(-c2cccc3ccccc23)no1)Nc1cccc(C(F)(F)F)c1
inhibition [1]: 12%
inhibition [2]: 51%
IC50 [4]: 257 µM

O=C(NNC(=S)Nc1cccc(C(F)(F)F)c1)c1nc(-c2cccc3ccccc23)no1
inhibition [1]: 57%
inhibition [2]: 56%
IC50 [3]: 13 µM
IC50 [4]: 113 µM

CC(C)(C)c1ccc(-c2noc(C(=O)NNC(=S)Nc3cccc(C(F)(F)F)c3)n2)cc1
inhibition [1]: 59%
inhibition [2]: 87%
IC50 [3]: 192 µM
IC50 [4]: 57 µM

CCCCNC(=O)NNC(=O)c1nc(-c2ccc(C(C)(C)C)cc2)no1
inhibition [1]: 22%
inhibition [2]: 7%
